Experimental data published in ChEMBL document CHEMBL1938329, “The discovery of potent, selective, and orally active pyrazoloquinolines as PDE10A inhibitors for the treatment of Schizophrenia” (Bioorg Med Chem Lett, 2012).
Calls of active or inactive are those of the source. The calls are words filed in the database; no cut-off is given here.

Columns and labels:
[1] = AUC (0 to 6 hrs) in rat at 10 mg/kg, po; format: ADME, organism-based; design: time < 6 hr, dose 10 mg/kg, route oral; conditions: plasma
How it was run: (§1)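 Rat cassette-accelerated rapid screen, 10 mg/kg oral. Plasma exposure measured over 0–6 h. Brain drug concentration taken at 6 h. Brain/plasma ratio is brain over plasma drug concentration at 6 h.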

[2] = target: cAMP and cAMP-inhibited cGMP 3',5'-cyclic phosphodiesterase 10A (Homo sapiens, UniProt Q9Y233); experiment: Inhibition of recombinant human PDE10A using [3H]cAMP as substrate by scintillation proximity assay
cAMP and cAMP-inhibited cGMP 3',5'-cyclic phosphodiesterase 10A, sequence (Q9Y233 whole entry): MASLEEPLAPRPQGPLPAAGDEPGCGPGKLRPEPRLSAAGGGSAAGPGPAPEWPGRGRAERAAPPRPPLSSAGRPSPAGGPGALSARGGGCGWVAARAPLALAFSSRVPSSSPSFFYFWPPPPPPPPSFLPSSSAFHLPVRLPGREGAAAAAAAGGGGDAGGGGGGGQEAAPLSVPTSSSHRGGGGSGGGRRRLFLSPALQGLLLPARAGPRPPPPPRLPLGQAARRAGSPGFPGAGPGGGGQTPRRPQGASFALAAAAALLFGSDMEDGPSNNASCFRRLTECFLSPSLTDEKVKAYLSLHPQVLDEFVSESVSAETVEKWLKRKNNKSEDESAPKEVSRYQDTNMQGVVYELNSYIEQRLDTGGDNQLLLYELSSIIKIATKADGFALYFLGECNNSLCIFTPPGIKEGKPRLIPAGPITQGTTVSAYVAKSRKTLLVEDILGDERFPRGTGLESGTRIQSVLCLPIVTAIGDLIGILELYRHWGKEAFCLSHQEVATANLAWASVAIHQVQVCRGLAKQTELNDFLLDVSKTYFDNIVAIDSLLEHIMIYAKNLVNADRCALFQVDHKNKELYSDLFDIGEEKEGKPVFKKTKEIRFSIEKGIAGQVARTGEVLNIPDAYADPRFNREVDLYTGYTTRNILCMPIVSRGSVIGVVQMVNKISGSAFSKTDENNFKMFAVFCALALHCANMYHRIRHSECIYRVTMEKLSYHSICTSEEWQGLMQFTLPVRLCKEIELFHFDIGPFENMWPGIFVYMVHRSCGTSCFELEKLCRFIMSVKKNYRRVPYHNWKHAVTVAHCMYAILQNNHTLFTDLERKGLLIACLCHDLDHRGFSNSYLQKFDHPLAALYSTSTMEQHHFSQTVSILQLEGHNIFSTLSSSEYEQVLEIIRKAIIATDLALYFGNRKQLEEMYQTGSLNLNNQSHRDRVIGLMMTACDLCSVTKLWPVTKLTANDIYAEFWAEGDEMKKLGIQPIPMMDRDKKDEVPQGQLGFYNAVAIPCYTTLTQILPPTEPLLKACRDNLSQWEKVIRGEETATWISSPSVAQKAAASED
How it was run: (§2)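 Scintillation proximity assay with [³H]cAMP as substrate, measuring hydrolysis of cAMP to AMP by recombinant human PDEs 1–11. Ki values are means of at least two experiments.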

[3] = target: Phosphodiesterase 6; experiment: Inhibition of recombinant human PDE6 using [3H]cAMP as substrate by scintillation proximity assay; format: protein assay; how it was run: as §2
[4] = Drug uptake in rat brain at 10 mg/kg, po after 6 hrs; format: ADME, organism-based; design: dose 10 mg/kg, route oral; conditions: read-out: Drug uptake; how it was run: as §1
[5] = organism: Homo sapiens; experiment: Selectivity ratio of Ki for recombinant human PDE1 to Ki for recombinant human PDE10A
How it was run: (§3)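 Recombinant human PDE enzymes (PDE1–11) were tested in a scintillation proximity assay with [³H]cAMP as substrate, measuring hydrolysis of cAMP to AMP. Ki values are means of at least two experiments. The ratio is the Ki for each off-target PDE divided by the PDE10A Ki.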

[6] = organism: Homo sapiens; experiment: Selectivity ratio of Ki for recombinant human PDE2 to Ki for recombinant human PDE10A; how it was run: as §3
[7] = organism: Homo sapiens; experiment: Selectivity ratio of Ki for recombinant human PDE3 to Ki for recombinant human PDE10A; how it was run: as §3
[8] = organism: Homo sapiens; experiment: Selectivity ratio of Ki for recombinant human PDE4 to Ki for recombinant human PDE10A; how it was run: as §3
[9] = organism: Homo sapiens; experiment: Selectivity ratio of Ki for recombinant human PDE6 to Ki for recombinant human PDE10A; how it was run: as §3
[10] = organism: Homo sapiens; experiment: Selectivity ratio of Ki for recombinant human PDE7 to Ki for recombinant human PDE10A; how it was run: as §3
[11] = organism: Homo sapiens; experiment: Selectivity ratio of Ki for recombinant human PDE8 to Ki for recombinant human PDE10A; how it was run: as §3
[12] = organism: Homo sapiens; experiment: Selectivity ratio of Ki for recombinant human PDE9 to Ki for recombinant human PDE10A; how it was run: as §3
[13] = organism: Homo sapiens; experiment: Selectivity ratio of Ki for recombinant human PDE11 to Ki for recombinant human PDE10A; how it was run: as §3
[14] = Ratio of drug level in brain to plasma in rat at 10 mg/kg, po at 6 hrs; format: ADME, organism-based; design: dose 10 mg/kg, route oral; conditions: read-out: BPR; how it was run: as §1
[15] = test system: Rattus norvegicus; experiment: Antipsychotic activity in CD rat assessed as inhibition of MK-801-induced hyperactivity at 30 mg/kg, po relative to control; format: functional, organism-based; design: dose 30 mg/kg
How it was run: (§4)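 Male CD rats habituated to locomotor activity chambers 24 h before testing. On test day, MK-801 (0.3 mg/kg, sc) co-administered with PDE10 inhibitor (po), then rats placed in apparatus. Inhibition expressed as percent of activity in inhibitor + MK-801 group relative to vehicle + MK-801 group.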

[16] = organism: Homo sapiens; experiment: Selectivity ratio of Ki for recombinant human PDE5A to Ki for recombinant human PDE10A; how it was run: as §3
[17] = target: T1, Phosphodiesterase 6 (Homo sapiens) (UniProt Q13956+P18545+P35913+O43924+P16499+P51160); experiment: Inhibition of recombinant human PDE6 using [3H]cAMP as substrate at 1 uM by scintillation proximity assay; format: protein assay
[18] = test system: Rattus norvegicus; experiment: Antipsychotic activity in CD rat assessed as inhibition of MK-801-induced hyperactivity at 10 mg/kg, po relative to control; format: functional, organism-based; design: dose 10 mg/kg; how it was run: as §4
[19] = Drug uptake in CD rat brain at 30 mg/kg, po after 1 hr; format: ADME, organism-based; design: dose 30 mg/kg, route oral; conditions: read-out: Drug uptake
[20] = target: T1, Phosphodiesterase 6 (Homo sapiens); experiment: Inhibition of recombinant human PDE6 using [3H]cAMP as substrate at 3.6 uM by scintillation proximity assay; format: protein assay
[21] = target: Phosphodiesterase 7 (Homo sapiens, UniProt Q13946+Q9NP56); experiment: Inhibition of recombinant human PDE7 using [3H]cAMP as substrate by scintillation proximity assay; format: protein assay; how it was run: as §2
[22] = target: Phosphodiesterase 8 (Homo sapiens, UniProt O95263+O60658); experiment: Inhibition of recombinant human PDE8 using [3H]cAMP as substrate by scintillation proximity assay; format: protein assay; how it was run: as §2
[23] = target: High affinity cGMP-specific 3',5'-cyclic phosphodiesterase 9A (Homo sapiens, UniProt O76083); experiment: Inhibition of recombinant human PDE9 using [3H]cAMP as substrate by scintillation proximity assay; how it was run: as §2
High affinity cGMP-specific 3',5'-cyclic phosphodiesterase 9A, sequence (O76083 whole entry): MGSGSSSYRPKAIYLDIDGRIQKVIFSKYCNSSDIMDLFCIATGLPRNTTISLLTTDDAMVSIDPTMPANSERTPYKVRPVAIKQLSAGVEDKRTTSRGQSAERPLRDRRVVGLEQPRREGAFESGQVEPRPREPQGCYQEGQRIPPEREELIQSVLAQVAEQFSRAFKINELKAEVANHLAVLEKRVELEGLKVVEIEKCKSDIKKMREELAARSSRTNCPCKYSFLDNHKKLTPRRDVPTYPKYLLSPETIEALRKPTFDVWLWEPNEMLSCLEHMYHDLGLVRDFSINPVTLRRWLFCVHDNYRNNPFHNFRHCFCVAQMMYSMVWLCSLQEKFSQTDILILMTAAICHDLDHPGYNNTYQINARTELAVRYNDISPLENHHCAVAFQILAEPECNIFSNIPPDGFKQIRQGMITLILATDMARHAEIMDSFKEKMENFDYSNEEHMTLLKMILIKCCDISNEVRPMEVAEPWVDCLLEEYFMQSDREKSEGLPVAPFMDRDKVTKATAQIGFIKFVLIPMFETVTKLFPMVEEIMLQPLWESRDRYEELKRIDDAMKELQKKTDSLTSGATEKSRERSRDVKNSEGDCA

[24] = target: Dual 3',5'-cyclic-AMP and -GMP phosphodiesterase 11A (Homo sapiens, UniProt Q9HCR9); experiment: Inhibition of recombinant human PDE11 using [3H]cAMP as substrate by scintillation proximity assay; how it was run: as §2
Dual 3',5'-cyclic-AMP and -GMP phosphodiesterase 11A, sequence (Q9HCR9 whole entry): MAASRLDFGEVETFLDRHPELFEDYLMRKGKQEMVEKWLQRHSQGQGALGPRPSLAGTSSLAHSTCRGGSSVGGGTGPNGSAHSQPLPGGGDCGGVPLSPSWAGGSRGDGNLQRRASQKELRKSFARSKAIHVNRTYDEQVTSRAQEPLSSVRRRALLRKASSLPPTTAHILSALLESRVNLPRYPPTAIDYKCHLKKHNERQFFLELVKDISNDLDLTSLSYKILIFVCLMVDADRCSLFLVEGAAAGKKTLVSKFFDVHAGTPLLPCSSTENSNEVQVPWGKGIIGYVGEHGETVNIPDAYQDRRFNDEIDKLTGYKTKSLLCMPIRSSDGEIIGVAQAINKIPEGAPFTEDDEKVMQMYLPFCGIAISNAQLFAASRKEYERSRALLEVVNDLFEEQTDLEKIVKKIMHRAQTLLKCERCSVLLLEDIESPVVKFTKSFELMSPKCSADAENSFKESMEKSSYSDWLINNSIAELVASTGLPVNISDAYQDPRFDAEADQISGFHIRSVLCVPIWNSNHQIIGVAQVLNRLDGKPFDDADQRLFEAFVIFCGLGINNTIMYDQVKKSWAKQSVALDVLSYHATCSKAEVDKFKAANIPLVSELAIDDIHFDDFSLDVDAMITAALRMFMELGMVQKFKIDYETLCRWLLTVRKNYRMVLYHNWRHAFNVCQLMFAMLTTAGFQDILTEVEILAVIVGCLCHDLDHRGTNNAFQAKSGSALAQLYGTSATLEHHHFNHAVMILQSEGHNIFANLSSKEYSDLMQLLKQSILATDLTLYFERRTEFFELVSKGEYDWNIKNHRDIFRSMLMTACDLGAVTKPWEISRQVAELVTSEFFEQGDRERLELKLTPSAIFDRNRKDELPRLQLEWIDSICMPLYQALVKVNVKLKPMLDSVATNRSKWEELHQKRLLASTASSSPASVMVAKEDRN

[25] = Plasma protein binding in rat; format: ADME, cell-free; conditions: read-out: PPB (converted)
[26] = AUC in dog at 2 mg/kg, po; format: ADME, organism-based, Canis lupus familiaris; design: dose 2 mg/kg, route oral; conditions: plasma
[27] = Clearance in human hepatocytes assessed per million of cells; format: ADME, cell-based, Hepatocyte; conditions: read-out: CLH
[28] = Clearance in rat hepatocytes assessed per million of cells; format: ADME, cell-based, Hepatocyte; conditions: read-out: CLH
[29] = Clearance in dog hepatocytes assessed per million of cells; format: ADME, cell-based, Canis lupus familiaris, Hepatocyte; conditions: read-out: CLH
[30] = Clearance in cebus monkey hepatocytes assessed per million of cells; format: ADME, cell-based, Hepatocyte; conditions: cebus capucinus, read-out: CLH
[31] = Efflux ratio of permeability in human Caco2 cells; format: ADME, cell-based; conditions: Caco-2
[32] = test system: Rattus norvegicus; experiment: Antipsychotic activity in po dosed CD rat assessed as inhibition of MK-801 induced hyperactivity relative to control; format: functional; how it was run: as §4
[33] = organism: Rattus norvegicus; experiment: Sedative activity in rat assessed as hypolocomotion by spontaneous locomotor activity test; format: organism-based; conditions: in vivo
How it was run: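 Hypolocomotion assessed in rats by spontaneous locomotor activity test, run to distinguish reversal of MK-801-induced behaviour from compound-induced hypolocomotion; ED₅₀ derived.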

[34] = target: cGMP-specific 3',5'-cyclic phosphodiesterase (Homo sapiens, UniProt O76074); experiment: Inhibition of recombinant human PDE5A using [3H]cAMP as substrate by scintillation proximity assay; how it was run: as §2
[35] = target: Phosphodiesterase 1 (Homo sapiens, UniProt P54750+Q01064+Q14123); experiment: Inhibition of recombinant human PDE1 using [3H]cAMP as substrate by scintillation proximity assay; format: protein assay; how it was run: as §2
[36] = target: cGMP-dependent 3',5'-cyclic phosphodiesterase (Homo sapiens, UniProt O00408); experiment: Inhibition of recombinant human PDE2 using [3H]cAMP as substrate by scintillation proximity assay; how it was run: as §2
cGMP-dependent 3',5'-cyclic phosphodiesterase, sequence (O00408 whole entry): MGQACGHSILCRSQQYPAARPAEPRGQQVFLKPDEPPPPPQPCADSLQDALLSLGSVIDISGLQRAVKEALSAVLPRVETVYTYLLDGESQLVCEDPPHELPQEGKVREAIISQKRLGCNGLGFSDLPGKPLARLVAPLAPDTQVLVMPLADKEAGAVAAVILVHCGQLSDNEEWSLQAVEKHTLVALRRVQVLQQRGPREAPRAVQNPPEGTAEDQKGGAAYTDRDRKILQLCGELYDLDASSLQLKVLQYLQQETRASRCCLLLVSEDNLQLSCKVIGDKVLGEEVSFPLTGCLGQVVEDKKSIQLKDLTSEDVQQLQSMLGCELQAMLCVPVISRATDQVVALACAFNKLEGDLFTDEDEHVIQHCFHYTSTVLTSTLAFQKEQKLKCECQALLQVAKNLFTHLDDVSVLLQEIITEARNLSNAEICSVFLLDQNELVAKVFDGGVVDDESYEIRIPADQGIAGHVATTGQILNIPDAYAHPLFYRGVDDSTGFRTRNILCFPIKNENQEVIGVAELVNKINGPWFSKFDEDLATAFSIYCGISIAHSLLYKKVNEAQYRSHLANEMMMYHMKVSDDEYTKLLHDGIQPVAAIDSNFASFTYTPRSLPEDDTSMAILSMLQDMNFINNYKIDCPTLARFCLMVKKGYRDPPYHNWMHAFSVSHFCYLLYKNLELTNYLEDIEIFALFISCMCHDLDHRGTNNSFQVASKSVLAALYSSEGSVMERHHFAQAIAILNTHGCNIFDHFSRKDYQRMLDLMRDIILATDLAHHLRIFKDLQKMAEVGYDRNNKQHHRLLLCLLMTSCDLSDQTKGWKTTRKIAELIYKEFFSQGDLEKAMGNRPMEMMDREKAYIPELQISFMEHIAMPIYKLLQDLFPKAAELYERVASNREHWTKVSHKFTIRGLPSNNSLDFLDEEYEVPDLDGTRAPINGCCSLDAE

[37] = target: Phosphodiesterase 3 (Homo sapiens, UniProt Q14432+Q13370); experiment: Inhibition of recombinant human PDE3 using [3H]cAMP as substrate by scintillation proximity assay; format: protein assay; how it was run: as §2
[38] = target: Phosphodiesterase 4 (Homo sapiens, UniProt P27815+Q08499+Q07343+Q08493); experiment: Inhibition of recombinant human PDE4 using [3H]cAMP as substrate by scintillation proximity assay; format: protein assay; how it was run: as §2

Cc1cc(Cl)cc2c(N3CCNCC3)c3c(C)n[nH]c3nc12
AUC(0-t) at 6 h [1]: 0.14 µM·h
Ki [2]: 35 nM

COc1cc(C)c2nc3[nH]nc(C)c3c(NCCc3ccncc3)c2c1
Ki [3]: 554 nM
Ki [2]: 70 nM

COc1cc(C)c2nc3[nH]nc(C)c3c(NCC3CCNCC3)c2c1
Ki [3]: 14782 nM
Ki [2]: 15 nM

COc1cc(C)c2nc3[nH]nc(C)c3c(NCc3ccccn3)c2c1
Ki [3]: 1811 nM
Ki [2]: 6 nM

COc1cc(C)c2nc3[nH]nc(C)c3c(NCC3CCOCC3)c2c1
Ki [3]: 697 nM
Ki [2]: 52 nM

COc1cc(C)c2nc3[nH]nc(C)c3c(N3CCCNCC3)c2c1
Ki [2]: 15 nM

COc1cc(C)c2nc3[nH]nc(C)c3c(N3CCC(O)CC3)c2c1
concentration at 6 h [4]: < 10 ng/g
Ki [2]: 14 nM

COc1cc(C)c2nc3[nH]nc(C)c3c(N3CCCOCC3)c2c1
Ratio Ki [5]: > 1450
Ratio Ki [6]: > 1450
Ratio Ki [7]: > 1450
Ratio Ki [8]: > 1450
Ratio Ki [9]: > 1450
Ratio Ki [10]: > 1450
Ratio Ki [11]: > 1450
Ratio Ki [12]: > 1450
Ratio Ki [13]: > 1450
AUC(0-t) at 6 h [1]: 11 µM·h
Kp at 6 h [14]: 0.3
inhibition [15]: Active
Ratio Ki [16]: > 1450
Ki [2]: 3.6 nM

COc1cc(C)c2nc3[nH]nc(C)c3c(N3CCCCC3)c2c1
Ki [2]: 363 nM

COc1cc(C)c2nc3[nH]nc(C)c3c(NCCC3CCOCC3)c2c1
Ki [2]: 409 nM

COc1cc(C)c2nc3[nH]nc(C)c3c(NCC3CNCCO3)c2c1 (centres undefined)
Ki [3]: 13882 nM
Ki [2]: 5 nM

COc1cc(C)c2nc3[nH]nc(C)c3c(N3CCC(C(N)=O)CC3)c2c1
concentration at 6 h [4]: < 10 ng/g
Ki [2]: 3 nM

COc1cc(C)c2nc3[nH]nc(C)c3c(OC3CCOCC3)c2c1
AUC(0-t) at 6 h [1]: 10.6 µM·h
inhibition [17]: 30%
inhibition [15]: Active
inhibition [18]: inactive
Ki [2]: 3.1 nM

COc1cc(C)c2nc3[nH]nc(C)c3c(N3CCC(NC(N)=O)CC3)c2c1
concentration at 6 h [4]: < 10 ng/g
Ki [2]: 27 nM

Cc1n[nH]c2nc3ccc(Cl)cc3c(N3CCNCC3)c12
Ki [2]: 419 nM

COc1cc(C)c2nc3[nH]nc(C)c3c(N3CCOCC3)c2c1
Ki [2]: 23 nM

COc1cc(C)c2nc3[nH]nc(C)c3c(N3CCOC(CO)C3)c2c1 (racemic)
concentration at 6 h [4]: < 10 ng/g
Ki [2]: 9.6 nM

COc1ccc2nc3[nH]nc(C)c3c(N3CCNCC3)c2c1
Ki [2]: 585 nM

COc1cc(C)c2nc3[nH]nc(C)c3c(N3CCSCC3)c2c1
Ki [2]: 196 nM

COc1cc(C)c2nc3[nH]nc(C)c3c(N3CCC(CN)CC3)c2c1
Ki [2]: 0.5 nM

COc1cc(C)c2nc3[nH]nc(C)c3c(NCC3CCCCO3)c2c1 (centres undefined)
Ki [3]: 843 nM
Ki [2]: 130 nM

COc1cc(C)c2nc3[nH]nc(C)c3c(NCC3CN(C)CCO3)c2c1 (centres undefined)
Ki [2]: 280 nM

COc1cc(C)c2nc3[nH]nc(C)c3c(N3CCC(N)CC3)c2c1
concentration at 6 h [4]: < 10 ng/g
Ki [2]: 1 nM

COc1cc(C)c2nc3[nH]nc(C)c3c(NCc3ccncc3)c2c1
Ki [3]: 211 nM
Ki [2]: 0.6 nM

COc1cc(C)c2nc3[nH]nc(C)c3c(N3CCN(C(N)=O)[C@@H](C)C3)c2c1
AUC(0-t) at 6 h [1]: 9.5 µM·h
concentration at 6 h [4]: < 10 ng/g
inhibition [15]: inactive
concentration at 1 h [19]: 27 ng/g
Ki [2]: 3.3 nM

COc1cc(C)c2nc3[nH]nc(C)c3c(NC3CCNCC3)c2c1
inhibition [20]: 48%
Ki [2]: 55 nM

COc1cc(C)c2nc3[nH]nc(C)c3c(NC3CCOCC3)c2c1
Ki [3]: 278 nM
Ki [21]: >= 4793 nM
Ki [22]: >= 4793 nM
Ki [23]: ≥ 4790 nM
Ki [24]: ≥ 4790 nM
AUC(0-t) at 6 h [1]: 11.8 µM·h
concentration at 6 h [4]: 1100 ng/g
Kp at 6 h [14]: 0.7
fraction unbound [25]: 0.07
AUC [26]: 12.5 µM·h
hepatocyte CLint [27]: 1.7 µL/min/1e6 cells
hepatocyte CLint [28]: 2.9 µL/min/1e6 cells
hepatocyte CLint [29]: 0.8 µL/min/1e6 cells
hepatocyte CLint [30]: 54 µL/min/1e6 cells
efflux ratio [31]: 0.7
ED50 [32]: 4 mg/kg
ED50 [33]: 23 mg/kg
Ki [34]: 17300 nM
Ki [2]: 12 nM
Ki [35]: >= 4793 nM
Ki [36]: ≥ 4790 nM
Ki [37]: >= 4793 nM
Ki [38]: >= 4793 nM

COc1cc(C)c2nc3[nH]nc(C)c3c(N3CCCC(CO)C3)c2c1 (racemic)
concentration at 6 h [4]: < 10 ng/g
Ki [2]: 29 nM

COc1cc(C)c2nc3[nH]nc(C)c3c(N(C)C3CCOCC3)c2c1
Ki [3]: 7383 nM
Ki [2]: 41 nM

Cc1n[nH]c2nc3ccccc3c(N3CCNCC3)c12
Ki [2]: 550 nM
